Hits are enriched below; roughly 0.86% of the tested compounds scored in any of these assays.
ERAP1 inh = blocks human ERAP1 aminopeptidase activity; hit rate 0.15% among 340,000; AID 652197; Q9NZ08; recombinant ERAP1, Leu-AMC fluorescence, 60 min; inhibition, % at 10.7 µM;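 active = mean replicate inhibition of at least 30%, or all replicates individually reaching that 30% level; inactive = mean below 30% and not every replicate reaching it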;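 also: 0% = neutral control wells and 100% = L-leucinethiol positive control wells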
Target sequence (Q9NZ08 whole entry, looked up): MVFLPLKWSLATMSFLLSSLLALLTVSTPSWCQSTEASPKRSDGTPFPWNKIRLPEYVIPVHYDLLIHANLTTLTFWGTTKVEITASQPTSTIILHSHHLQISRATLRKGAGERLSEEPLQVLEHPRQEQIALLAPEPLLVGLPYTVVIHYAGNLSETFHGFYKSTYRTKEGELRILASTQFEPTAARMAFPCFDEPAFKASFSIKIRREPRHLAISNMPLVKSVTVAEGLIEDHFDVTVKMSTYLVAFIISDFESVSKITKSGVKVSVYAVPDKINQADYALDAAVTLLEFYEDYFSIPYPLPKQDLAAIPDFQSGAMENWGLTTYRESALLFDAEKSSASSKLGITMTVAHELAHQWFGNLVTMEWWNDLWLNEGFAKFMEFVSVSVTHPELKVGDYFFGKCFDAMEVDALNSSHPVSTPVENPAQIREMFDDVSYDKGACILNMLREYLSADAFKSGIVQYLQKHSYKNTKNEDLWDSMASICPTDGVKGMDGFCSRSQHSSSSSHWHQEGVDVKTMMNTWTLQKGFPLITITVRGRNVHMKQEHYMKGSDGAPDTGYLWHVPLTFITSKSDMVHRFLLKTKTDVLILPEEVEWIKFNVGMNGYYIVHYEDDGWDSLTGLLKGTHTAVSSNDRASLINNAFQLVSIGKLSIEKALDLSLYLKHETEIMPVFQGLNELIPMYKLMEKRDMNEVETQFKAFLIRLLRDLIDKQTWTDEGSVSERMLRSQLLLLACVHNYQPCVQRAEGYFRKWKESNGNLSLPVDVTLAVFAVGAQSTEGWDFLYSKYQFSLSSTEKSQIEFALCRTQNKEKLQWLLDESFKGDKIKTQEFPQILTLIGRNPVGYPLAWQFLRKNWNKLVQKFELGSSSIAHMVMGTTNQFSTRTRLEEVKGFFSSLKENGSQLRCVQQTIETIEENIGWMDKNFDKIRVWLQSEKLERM
miR-122 sensor = blocks miR-122 activity in Huh7 sensor cells; AID 602342; activation (reporter increase), % at 12.5 µM; hit rate 0.3% among 340,000; Huh7 miR-122 Renilla luciferase sensor, 48 h; neutral wells = 0, positive control = 100;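 active = mean replicate activation score at least 90 and every replicate individually at or above 90; inconclusive = only one of the two criteria met; inactive = neither criterion met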;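 also: higher luciferase means less miR-122 activity so hits act as miR-122 inhibitors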
S100A4 inh HTS = S100A4-myosin IIA interaction inhibition; P26447; S100A4/TAMRA-MyoIIA peptide fluorescence polarization; inhibition, % at 10.7 µM; hit rate 0.14% among 360,000;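 active = mean inhibition of at least 70% across replicates, with every replicate also reaching that level; inconclusive = mean inhibition reaches 70% but some replicates fall short; inactive = mean inhibition below 70%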
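Assay system: human S100A4 monomer with TAMRA-labelled myosin IIA peptide / Buffer or medium: Calcium-containing HEPES buffer, pH 7.2 / Reagent: TAMRA-labelled myosin IIA heavy-chain peptide probe, 5 nM / Compound: one dose per compound / Timing: polarization read 5 min after assay mix addition, stable 5–60 min / Benchmarks: neutral control DMSO, positive control TFP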
AF4-AF9 inh = inhibitors of human MLL-AF4/AF9 interaction; P42568; AlphaScreen, biotin-AF4 peptide binding to FLAG-AF9; inhibition, % at 10 µM; hit rate 0.47% among 350,000; AID 651704;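 active = every replicate reaching a set inhibition limit, whatever the replicate mean, cut at about 25% in these data; inconclusive = mean inhibition reaches that limit but some replicates miss it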;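 also: 0% = plate neutral control median and 100% = total signal loss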
Rtt109 HAT inh = inhibitors of Candida albicans Rtt109/Vps75 histone acetyltransferase. AID 540336. Q5AAJ8. hit rate 0.16% among 330,000. inhibition, % at 34.9 µM. purified Rtt109/Vps75, ThioGlo CoA-SH fluorescence, 4 h;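 active = inhibition of at least 50% in every replicate; inconclusive = best replicate reaches 50% inhibition but some replicates fall short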
An asterisk follows results filed as active; ? = inconclusive; · = no result shown; + = active, no number; ! = not confirmed by another sample; [ ] = dose if it differs, or a comment.

SMILES | ERAP1 inh | miR-122 sensor | S100A4 inh HTS | AF4-AF9 inh | Rtt109 HAT inh
O=C(C1CCOCC1)N1CCCC(N2CCN(c3cccc(Cl)c3)CC2)C1 (stereo unspecified) | -2 | · | 0 | -2 | -1
COc1ccccc1NS(=O)(=O)c1cc(NC(=O)Nc2ccccc2)ccc1N1CCCCC1 | 1 | 289* | -1 | -1 | 1
Cc1nc(SCc2ccc(O)c([N+](=O)[O-])c2)c([N+](=O)[O-])[nH]1 | 55* | -4 | 7 | 6 | 7
O=[N+]([O-])c1ccc(Nc2c3ccccc3nc3ccccc23)cc1 | -20 | · | 2 | 5 | ·
N#C[C@@H]1[C@H](c2ccc(-c3cccc(F)c3)cc2)[C@H](CO)N1C(=O)NC1CCCCC1 | · | · | -4 | · | ·
Cc1cc2ccccn2c1C(=O)c1cc([N+](=O)[O-])cc([N+](=O)[O-])c1 | -2 | · | -1 | 33* | 11
Oc1cccc2cc(Nc3ccccc3)cnc12 | 14 | -5 | -6 | 30* | ·
C[C@@H]1CN([C@H](C)CO)C(=O)c2cccc(NC(=O)C3CC3)c2O[C@H]1CN(C)Cc1ccncc1 | -4 | 1[16.7 µM] | 8 | -7 | ·
CCc1ccc(S(=O)(=O)/N=C2\C=C(Nc3ccc(C(=O)O)cc3)C(=O)c3ccccc32)cc1 | 7 | -1 | -1 | 28* | 20
Nc1ccc(N=Nc2ccccc2)c2ccccc12 | -2 | · | -11 | 10 | 5
CO[C@H]1CN(C)C(=O)c2cc(NC(=O)C3CC3)ccc2OC[C@@H](C)N(Cc2cc(F)ccc2F)C[C@@H]1C | -2 | · | -2 | 43* | ·
O=c1ccc2[n+]([O-])c3ccc(O)cc3oc-2c1 | · | · | + | 43* | 5
O=C(CCc1ccc(S(=O)(=O)NCCc2ccccc2)cc1)NCc1ccc2c(c1)OCO2 | · | 196* | · | · | 4
COc1ccc(C[C@H]2CCc3cnnn3COC[C@H](C(C)C)NC2=O)cc1 | · | · | · | -5 | ·
O=[N+]([O-])c1ccc2c(c1)-c1ccccc1C2O (stereo unspecified) | 39* | 2 | -1 | 2 | ·
Cc1noc(C)c1S(=O)(=O)Nc1ccc2c(c1)C(=O)N([C@@H](C)CO)C[C@@H](C)[C@H](CN(C)C(=O)CCC(F)(F)F)OCCCC[C@H](C)O2 | -3 | 1[16.7 µM] | -10 | 2 | ·
COc1ccc(S(=O)(=O)N2CCN(c3ncccn3)CC2)cc1 | · | · | 4 | 0 | -2
CO[C@@H]1CN(C)C(=O)c2ccc(NC(=O)C3CC3)cc2OC[C@H](C)N(C(=O)Cc2ccccn2)C[C@@H]1C | 0 | · | -5 | -1 | ·
CC(=O)/C(=N/Nc1ccccc1)Sc1nnc(C(O)c2ccccc2)n1-c1ccccc1 (stereo unspecified) | 11 | 24 | -2 | 4 | 57*
COc1ccc(-c2csc(=Nc3ccccc3)n2CCO)cc1 | -1 | 16 | -8 | 38* | -16
COc1cccc(-c2ccc([C@@H]3[C@@H](CO)N4C(=O)CN(C(=O)NC(C)C)C[C@H]34)cc2)c1 | -1 | · | 19 | 1 | ·
CCOc1ccc(NS(=O)(=O)c2ccc(C(=O)N(C)CC(=O)Nc3ccc(OC)cc3)cc2)cc1 | -1 | · | -2 | 2 | 13
C[C@H]1CN([C@@H](C)CO)C(=O)c2cc(NC(=O)CCC(F)(F)F)ccc2O[C@H]1CN(C)S(=O)(=O)c1cccs1 | 1 | -4[16.7 µM] | -15 | -1 | ·
CCCN1[C@@H]2Cn3c(ccc(-c4cccnc4)c3=O)[C@H]1[C@@H](C(=O)NCCc1cn(C)cn1)[C@@H]2CO | 31* | · | 1 | -2 | ·
O=C(C1CCCC1)N1CC[C@@H]2[C@H](CO)Nc3ccc(-c4cccc(F)c4)cc3[C@@H]21 | 1 | · | 9 | 8 | ·
SMILES | ERAP1 inh | miR-122 sensor | S100A4 inh HTS | AF4-AF9 inh | Rtt109 HAT inh
c1ccc(C2c3[nH]c4ccccc4c3CCN2Cc2cccn2-c2ccccn2)nc1 (stereo unspecified) | -2 | -14 | -4 | ? | 8
O=[N+]([O-])c1cccc(/C=N/n2cnnc2)c1O | · | -3 | · | · | 1
COc1ccc(NS(=O)(=O)c2cc(NC(=O)c3sccc3C)ccc2N2CCOCC2)cc1 | -2 | 188* | -3 | -3 | 0
CN(CCc1ccccc1)C(=O)c1ccc(NC(=O)Cc2cccc(NC(=O)C3CCN(C(=O)C4CCC4)CC3)c2)cc1 | -3 | -7 | 6 | 2 | -1
CC(C)(C)c1cc(C(=O)NNc2cccc(Cl)c2)n(Cc2ccccc2)n1 | · | 126* | -6 | 2 | -1
CCCC(=O)Nc1ccc2c(c1)OC[C@@H](C)N(Cc1cncnc1)C[C@@H](C)[C@@H](OC)CN(C)C2=O | 4 | · | 4 | 44* | ·
Cc1ccc(S(=O)(=O)/N=S(/c2ccccc2)C(C)C)cc1 (stereo unspecified) | 46* | -2 | -3 | -3 | ?
CCc1ccc(C2c3[nH]c4ccccc4c3CCN2C(=O)CN2CCN(CC)CC2)cc1 (stereo unspecified) | -1 | · | 3 | 31* | ·
CCCCCC[N+](C)(C)CC/C=C1/c2ccccc2Sc2ccc(Cl)cc21 | 14 | · | -2 | 22 | 73*
COc1cc(S(=O)(=O)N(Cc2ccco2)C2CCCC2)ccc1-n1cnnn1 | -2 | 22 | -5 | 3 | 9
O=S(=O)(c1ccccc1)N(CC(O)COc1ccccc1)c1ccccc1 (stereo unspecified) | · | 131* | -1 | 3 | 0
C[C@H]1CN([C@@H](C)CO)S(=O)(=O)c2ccc(-c3ccc(C#N)cc3)cc2O[C@H]1CN(C)Cc1ccccn1 | -1 | · | -3 | 0 | ·
O=C(/C=C/c1ccccc1)Nc1ccc2c(c1)C(=O)NC2=O | 1 | 4 | -5 | 50* | 5
CCN(CC)CCCN=C1N[C@@H](c2ccccc2)C(C(=O)OC)=C(C)N1CC | 63* | -1 | -2 | -5 | 6
CCC(=O)Nc1ccc2c(c1)OC[C@@H](C)N(CCc1ccccc1)C[C@@H](C)[C@@H](OC)CN(C)C2=O | · | · | -1 | 1 | ·
C[C@H]1CN([C@@H](C)CO)C(=O)c2cccc(N(C)C)c2O[C@@H]1CN(C)Cc1ccc(C(=O)Nc2ccccc2N)cc1 | 3 | 27[16.7 µM] | -3 | 4 | ·
CCOCCCNC(=O)Cn1nc(-c2ccc(OC)c(OC)c2)ccc1=O | -2 | -6 | -1 | 0 | ·
O=S(=O)(NC1CCCCCC1)c1cccc(Cl)c1 | -2 | · | -1 | -2 | -7
O=c1[nH]c2ccc(Br)cc2c(-c2ccccc2)c1N1CCOCC1 | 8 | -1 | 44 | 25* | -8
CN1CCN(CCCN2c3ccccc3Sc3ccc(Cl)cc32)CC1 | 5 | 4 | -6 | 36* | 53*!
O=C(Nc1ccc(N2CCCCCC2)cc1)c1ccc[nH]1 | 1 | -15 | -5 | 34* | -6
Cc1ccc(NC(=S)N(CCCN2CCCC2)Cc2cccn2Cc2ccc(Cl)cc2)cc1Cl | 1 | -1 | 4 | ? | 4

Screens: PubChem BioAssay, Broad Institute
